Columns and labels:
[1] = system: Human immunodeficiency virus 1; assay: Antiviral activity against HIV-1 harboring NNTRI-resistant reverse transcriptase Y181C mutant infected in human MT4 cells assessed as inhibition of virus-induced cytopathic effect by MTT method; format: functional, organism-based; conditions: Human immunodeficiency virus 1, MT4
Outline: (§1)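 MT-4 lymphoid cells infected with HIV-1 carrying RT K103N, Y181C or Y188L, with a range of drug concentrations present. Viable cells counted by MTT colorimetric assay at day 5 post-infection. […] Highest concentration tested was limited by precipitation in culture medium. Means of at least two experiments.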

[2] = system: Human immunodeficiency virus type 1 reverse transcriptase (Human immunodeficiency virus 1), Q72547 [L100I]
[3] = Cytotoxicity against human MT4 cells assessed as induction of cell death by MTT method; format: cell-based
Outline: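 Mock-infected MT-4 cells exposed to a range of drug concentrations. Viability read by MTT colorimetry at day 5. […] Top concentration was limited where compound precipitated in the culture medium. Means of at least two experiments.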

[4] = system: Human immunodeficiency virus 1; assay: Fold resistance, ratio of EC50 for HIV-1 harboring NNTRI-resistant reverse transcriptase Y181C mutant infected in human MT4 cells to EC50 for wild type HIV-1 NL4-3 infected in human MT4 cells; format: functional
Outline: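 MT-4 cells infected with HIV-1 mutant (K103N or Y181C) or wild-type NL4-3, with drug present. […] Fold resistance is the mutant EC50 divided by the wild-type NL4-3 EC50. EC50 values are means of at least two experiments.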

[5] = system: Human immunodeficiency virus 1; assay: Fold resistance, ratio of EC50 for HIV-1 harboring NNTRI-resistant reverse transcriptase K103N mutant infected in human MT4 cells to EC50 for wild type HIV-1 NL4-3 infected in human MT4 cells; format: functional
[6] = Selectivity index, ratio of CC50 for human MT4 cells to EC50 for wild type HIV-1 NL4-3 infected in human MT4 cells; format: toxicity, cell-based; conditions: read-out: Ratio CC50/EC50
Outline: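 Ratio of CC50 to EC50, both from MTT readings in MT-4 cells at day 5. CC50 was taken in mock-infected cells and EC50 in cells infected with wild-type NL4-3. Values are means of at least two experiments.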

[7] = system: Human immunodeficiency virus type 1 reverse transcriptase (Human immunodeficiency virus 1), Q72547 [K103N]
[8] = target: Human immunodeficiency virus type 1 reverse transcriptase (Human immunodeficiency virus 1) (UniProt Q72547)
[9] = system: Human immunodeficiency virus 1; assay: Antiviral activity against HIV-1 harboring NNTRI-resistant reverse transcriptase Y188L mutant infected in human MT4 cells assessed as inhibition of virus-induced cytopathic effect by MTT method; format: functional, organism-based; conditions: Human immunodeficiency virus 1, MT4; outline: as §1
[10] = system: Human immunodeficiency virus 1; assay: Ratio of efavirenz EC50 to compound EC50 for wild type HIV-1 NL4-3 infected in human MT4 cells; format: functional
[11] = system: Human immunodeficiency virus 1; assay: Antiviral activity against HIV-1 harboring NNTRI-resistant reverse transcriptase K103N mutant infected in human MT4 cells assessed as inhibition of virus-induced cytopathic effect by MTT method; format: functional, organism-based; conditions: Human immunodeficiency virus 1, MT4
[12] = system: Human immunodeficiency virus 1; assay: Antiviral activity against wild type HIV-1 NL4-3 infected in human MT4 cells assessed as inhibition of virus-induced cytopathic effect by MTT method; format: functional, organism-based; conditions: Human immunodeficiency virus 1, NL4-3, MT4
Outline: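 MT-4 lymphoid cells infected with wild-type HIV-1 NL4-3 while exposed to a range of drug concentrations. Viable cells counted by tetrazolium (MTT) colorimetry at day 5 post-infection. Means of at least two experiments.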

[13] = system: Human immunodeficiency virus 1; assay: Fold resistance, ratio of EC50 for HIV-1 harboring NNTRI-resistant reverse transcriptase Y188L mutant infected in human MT4 cells to EC50 for wild type HIV-1 NL4-3 infected in human MT4 cells; format: functional
Outline: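 HIV-1 NL4-3 (wt) or Y188L mutant infection of MT-4 cells across a range of drug concentrations. Viable cells were counted by MTT at day 5 post-infection. […] Fold resistance is mutant EC50 over wt EC50. Means of at least two experiments.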

[14] = system: Human immunodeficiency virus 1; assay: Fold resistance, ratio of ID50 for HIV-1 recombinant NNTRI-resistant reverse transcriptase K103N mutant to ID50 for wild type HIV-1 recombinant reverse transcriptase
Outline: (§2)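 Recombinant wt or mutant HIV-1 RT, purified to >95%, at 2-4 nM. RNA-dependent DNA polymerase activity with 0.5 µg poly(rA)/oligo(dT)10:1 (0.3 µM 3'-OH ends), 10 µM [3H]-dTTP and 8% final DMSO. Incorporation was sampled at 2-min intervals. ID50 came from fitting to a fully non-competitive model. Ratio is ID50 mutant/ID50 wt. Means of at least three experiments.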

[15] = system: Human immunodeficiency virus 1; assay: Fold resistance, ratio of ID50 for HIV-1 recombinant NNTRI-resistant reverse transcriptase Y181I mutant to ID50 for wild type HIV-1 recombinant reverse transcriptase
Outline: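 RNA-dependent DNA polymerase activity with 0.5 µg poly(rA)/oligo(dT)10:1 (0.3 µM 3'-OH ends), 10 µM [3H]-dTTP and 8% final DMSO. Incorporation was sampled at 2-min intervals. ID50 came from fitting to a fully non-competitive model. Means of at least three experiments.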

[16] = system: Human immunodeficiency virus 1; assay: Fold resistance, ratio of ID50 for HIV-1 recombinant NNTRI-resistant reverse transcriptase L100I mutant to ID50 for wild type HIV-1 recombinant reverse transcriptase; outline: as §2
[17] = system: Human immunodeficiency virus type 1 reverse transcriptase (Human immunodeficiency virus 1), Q72547 [Y181I]

Row | Compound | EC50 [1] [nM] | ID50 [2] [nM] | CC50 [3] [nM] | Ratio EC50 [4] | Ratio EC50 [5] | selectivity ratio [6] | ID50 [7] [nM] | ID50 [8] [nM] | EC50 [9] [nM] | Ratio EC50 [10] | EC50 [11] [nM] | EC50 [12] [nM] | Ratio EC50 [13] | Ratio [14] | Ratio [15] | Ratio [16] | ID50 [17] [nM]
1 | CCCSc1nc(C(C)c2c(F)cccc2Cl)c(C)c(=O)[nH]1 (racemic) | 260 | 90 | > 1500 | 5200 | 7000 | > 30000 | 1500 | 0.9 | > 1500 | 140 | 350 | 0.05 | – | – | – | – | –
2 | Cc1c(C(C)c2c(F)cccc2Cl)nc(SC2CCCC2)[nH]c1=O (racemic) | 230 | 120 | > 15000 | 7667 | 3100 | > 500000 | 1300 | 11 | 2900 | 230 | 93 | 0.03 | 96667 | – | – | – | –
3 | CCCCSc1nc(C(C)c2c(F)cccc2Cl)c(C)c(=O)[nH]1 (racemic) | 620 | 156 | > 1500 | 2067 | 2200 | > 5000 | 930 | 3 | > 1500 | 23 | 660 | 0.3 | – | 310 | 20000 | 52 | –
4 | CCC(C)Sc1nc(C(C)c2c(F)cccc2Cl)cc(=O)[nH]1 (racemic) | 3600 | – | > 73000 | 3600 | 1000 | > 73000 | – | – | 7500 | – | 1000 | 1 | 7500 | 375 | 2640 | 25 | –
5 | CC[C@@H](C)Sc1nc([C@H](C)c2c(F)cccc2Cl)cc(=O)[nH]1 | 580 | – | > 31000 | 1924 | 610 | > 103000 | – | – | 860 | – | 200 | 0.3 | 2859 | 488 | 3750 | 18 | –
6 | Cc1c(C(C)c2c(F)cccc2F)nc(SC2CCCC2)[nH]c1=O (racemic) | 100 | 300 | > 3000 | 100 | 230 | > 3000 | 30 | 5 | > 3000 | – | – | – | – | 6 | 180 | 60 | 900

— ChEMBL document CHEMBL3286172, “Exploring the role of 2-chloro-6-fluoro substitution in 2-alkylthio-6-benzyl-5-alkylpyrimidin-4(3H)-ones: effects in HIV-1-infected cells and in HIV-1 reverse transcriptase enzymes” (J Med Chem, 2014)
